According to PubChem BioAssay:
Records with an inconclusive call do not appear.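 Rule for the calls, unless noted: active = RAM network inhibition above 8.4% in each of two replicates, 3 SD over the compound average; inconclusive = above 8.4% inhibition in only one replicate; inactive = 8.4% inhibition or less in each replicate.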

What was measured:
[1] = OD615 S. cerevisiae growth inhibition, permissive medium, pilot counter-assay, permissive growth control for S. cerevisiae lifespan shortening project (AID 705;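 active = growth inhibition above 25% in both replicates, a cutoff set 3 SD above the mean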); conditions: OD615, 24 h, at 10 µM, active compounds read high
Method in brief: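 System: Engineered DeaD yeast | Buffer or medium: SC raffinose/galactose permissive medium | Incubation: Cells pre-grown 4 h, then 24 h compound exposure, 30 °C humidified | Measured by: Absorbance (optical density) at 615 nm | Read-out: Reduction in yeast growth (OD615)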

[2] = Restrictive medium S. cerevisiae growth inhibition, OD615, pilot screen of yeast lifespan reduction project, restrictive growth control (AID 706;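 active = growth inhibition above a set limit, 3 SD over mean compound inhibition, in both replicates, cut at about 43% in these data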;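 note: modified DeaD lifespan yeast strain shifted to restrictive glucose medium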); conditions: OD615, 48 h, at 10 µM, active compounds read high
Method in brief: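 Material: modified S. cerevisiae; Medium: glucose-based CSMM-D restrictive medium; Compound dosing: one concentration, 10 µM final, 0.25% DMSO; Incubation: 48 h compound exposure at 30 °C; Measured by: OD615.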

[3] = viability gain of MRP-1-high H69AR cells under doxorubicin, pilot screen, MRP-1 activator project, CellTiter-Glo, duplicate (AID 807;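 active = viability increase at or above a cutoff of the median across tested compounds plus 3 SD, cut at about 8.5% in these data, passing the limit was not always enough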;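 note: compound pretreatment 18-22 h then 72 h combined with doxorubicin; 0% = doxorubicin alone and 100% = vehicle without doxorubicin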); conditions: H69AR viability with doxorubicin, CellTiter-Glo luminescence; at 10 µM; active compounds read high
[4] = growth suppression of beta-catenin knockout HCT116, pilot screen, human colon tumor cells (AID 823;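 active = cell viability at or below a set limit in both duplicate runs, the limit being the all-compound median minus 4 SD, cut at about 23% in these data, passing the limit was not always enough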;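 note: 0% = wells killed by 20 µM Hyamine and 100% = untreated DMSO cell wells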); conditions: CellTiter-Glo, 60 h, at 10 µM, active compounds read low
[5] = growth suppression of PTEN-deleted HCT116, pilot screen, cell-based, HCT116 clonal line, CellTiter-Glo (AID 824;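 active = viability at or below 27.92% in each of two runs, the all-compound median minus 4 SD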;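 note: 0% = 20 µM Hyamine control and 100% = vehicle cell control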); conditions: 60 h, at 10 µM, active compounds read low
[6] = inhibitors of the yeast RAM network, pilot screen, dse1pr::URA3 reporter, 5-FOA selection (AID 869;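 active = inhibition over a set limit, the all-compound mean plus 3 SD, in both replicate runs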;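 note: 0% = DMSO wells with no growth and 100% = 10 µM 1-NA-PP1 with full growth; RAM network block rescues cells from 5-FOA so hits raise OD615 growth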); conditions: S. cerevisiae dse1pr::URA3 5-FOA growth, OD615, 2 d; at 10 µM; active compounds read high; strain carries analog-sensitive mutant Cbk1 kinase
[7] = RAM signaling pathway blockade in yeast – S. cerevisiae, Pdr1DBD-CYC8 efflux-inhibited sensitized strain, primary screen (AID 1298);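 note: 0% = DMSO untreated cells without growth and 100% = 10 µM 1-NA-PP1 full growth; higher means more yeast growth rescued from 5-FOA killing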; conditions: S. cerevisiae cbk1-as DSE1-URA3 strain, 5-FOA growth OD615, 2 d; at 50 µM; active compounds read high

Cn1c(C(=O)N2CCN(Cc3ccccc3)CC2)cc2c(=O)n(C)c3ccccc3c21
inactive: growth inhibition [1] 7.94% | growth inhibition [2] 3.57% | viability increase [3] -4.21% | viability [4] 74.8% | viability [5] 74.8% | inhibition [6] 0.905% | RAM network inhibition [7] 1.37%

Cc1cc2oc3c(c(=O)c2cc1C)C(c1ccc(F)cc1)N(CCCN1CCOCC1)C3=O (configuration not stated)
inactive: growth inhibition [1] 4.43% | growth inhibition [2] -11.3% | viability increase [3] -2.77% | viability [4] 98.5% | viability [5] 96% | inhibition [6] 1.74% | RAM network inhibition [7] 1.83%

CCOC(=O)c1c(CN(CC)CC)oc2cc(Br)c(O)cc12
inactive: growth inhibition [1] -0.115% | growth inhibition [2] 0.915% | viability increase [3] -3.81% | viability [4] 78.2% | viability [5] 81.6% | inhibition [6] -0.04% | RAM network inhibition [7] 3.43%

Cc1ccc(C)c(N2CCN(C(=O)CCc3nc4ccccc4[nH]3)CC2)c1
inactive: growth inhibition [1] 6.2% | growth inhibition [2] 7.36% | viability increase [3] 1.46% | viability [4] 80.9% | viability [5] 90.4% | inhibition [6] -0.165% | RAM network inhibition [7] -0.77%

Cc1nn(C)c(C)c1NS(=O)(=O)c1ccccc1
inactive: growth inhibition [1] -9.1% | growth inhibition [2] -6.73% | viability increase [3] -0.34% | viability [4] 98% | viability [5] 88.4% | inhibition [6] 0.545% | RAM network inhibition [7] 6.15%

CC(=O)Nc1ccc(S(=O)(=O)NC2=NCN(CCOC(=O)c3ccccc3)CN2)cc1
inactive: growth inhibition [1] -3.64% | growth inhibition [2] 5.12% | viability increase [3] -1.37% | viability [4] 92.7% | viability [5] 93.6% | inhibition [6] 1.29% | RAM network inhibition [7] 1.02%

CCOc1ccc(C2C(C(=O)NC)=C(C)Nc3nc4ccccc4n32)cc1OC (configuration not stated)
inactive: growth inhibition [1] -4.37% | growth inhibition [2] -0.94% | viability increase [3] 0.24% | viability [4] 98.8% | viability [5] 103% | inhibition [6] 1.18% | RAM network inhibition [7] 2.01%

O=C(CSc1nc2c([nH]c3ccccc32)c(=O)n1-c1cccc(Cl)c1)N1CCOCC1
inactive: growth inhibition [1] -16.6% | growth inhibition [2] -12.8% | viability increase [3] -3.3% | viability [4] 79.6% | viability [5] 79.9% | inhibition [6] 1.64% | RAM network inhibition [7] 3.01%

O=C(c1cccc(S(=O)(=O)N2CCCC2)c1)c1cccc(S(=O)(=O)N2CCCC2)c1
inactive: growth inhibition [1] -6.99% | growth inhibition [2] -7.98% | viability increase [3] -1.22% | viability [4] 60.7% | viability [5] 56.5% | inhibition [6] 1.09% | RAM network inhibition [7] 5.82%

O=C(Nc1c(C(=O)N2CCCCC2)cnn1-c1ccccc1)c1ccco1
inactive: growth inhibition [1] -2.23% | growth inhibition [2] -5.33% | viability increase [3] -0.92% | viability [4] 95.2% | viability [5] 95.5% | inhibition [6] 1.14% | RAM network inhibition [7] 0.25%

COc1cccc(C2CC(c3ccc(Cl)cc3)Nc3nc(N)nn32)c1 (configuration not stated)
inactive: growth inhibition [1] 4.02% | growth inhibition [2] 11.4% | viability increase [3] 3.49% | viability [4] 91.4% | viability [5] 83% | inhibition [6] 1.92% | RAM network inhibition [7] 6.11%

COc1ccc(C2CC(=O)N3CN(c4ccc(C)c(Cl)c4)CSC3=C2C#N)cc1 (configuration not stated)
inactive: growth inhibition [1] 5.58% | growth inhibition [2] 21.9% | viability increase [3] -5.36% | viability [4] 90.1% | viability [5] 89.5% | inhibition [6] 0.91% | RAM network inhibition [7] -1.96%

CCCN1Cc2cccc(C(=O)Nc3ccc4c(c3)OCCO4)c2C1=O
inactive: growth inhibition [1] 0.22% | growth inhibition [2] -5.64% | viability increase [3] 0.47% | viability [4] 106% | viability [5] 97.2% | inhibition [6] 1.35% | RAM network inhibition [7] 2.75%

CCn1c(N)nc2c1c(=O)n(C)c(=O)n2C
inactive: growth inhibition [1] 4.48% | growth inhibition [2] -1.29% | viability increase [3] -1.39% | viability [4] 108% | viability [5] 98.9% | inhibition [6] 0.32% | RAM network inhibition [7] 2.67%

CC1CCCCN1C(=O)c1ccccc1NC(=O)c1ccco1 (configuration not stated)
inactive: growth inhibition [1] -17.6% | growth inhibition [2] -14.8% | viability increase [3] -2.69% | viability [4] 94.7% | viability [5] 96.5% | inhibition [6] 2.17% | RAM network inhibition [7] 1.7%

COCC(C)N=Cc1c(O)[nH]c2ccccc12 (configuration not stated)
inactive: growth inhibition [1] 0.585% | growth inhibition [2] 1.21% | viability increase [3] -2.38% | viability [4] 92.1% | viability [5] 97.5% | inhibition [6] 0.82% | RAM network inhibition [7] -1.18%

C=CCn1c(CCCNC(=O)C(C)(C)C)nc2ccccc21
inactive: growth inhibition [1] -10.7% | growth inhibition [2] -20.9% | viability increase [3] -1.33% | viability [4] 99.7% | viability [5] 96.1% | inhibition [6] 0.295% | RAM network inhibition [7] 5.54%

COc1ccccc1N=C(C)C1=C(O)CSC1=O
inactive: growth inhibition [1] -9.17% | growth inhibition [2] -5.92% | viability increase [3] -1.29% | viability [4] 99.6% | viability [5] 93.3% | inhibition [6] -0.17% | RAM network inhibition [7] 6.89%

CNC(=O)c1sc2nc(-c3ccc(OC)cc3)cn2c1C
inactive: growth inhibition [1] 3.27% | growth inhibition [2] 2.45% | viability increase [3] 1.57% | viability [4] 104% | viability [5] 106% | inhibition [6] 2% | RAM network inhibition [7] 0.64%

Cc1cnc(NC(=O)c2ccc(-c3nc4ccccc4s3)o2)s1
inactive: growth inhibition [1] -7.12% | growth inhibition [2] 10.2% | viability increase [3] -3.16% | viability [4] 98.1% | viability [5] 96.3% | inhibition [6] 0.165% | RAM network inhibition [7] 0.78%

COC(=O)C1C(=O)c2c([nH]c(C(=O)OC3CCCC3C)c2C)CC1C (configuration not stated)
inactive: growth inhibition [1] -4.87% | growth inhibition [2] -2.27% | viability increase [3] 3.21% | viability [4] 81.2% | viability [5] 72.7% | inhibition [6] 2.68% | RAM network inhibition [7] 3.76%

COc1cccc(NC(=O)CSc2nnc(-c3ccc(C)cc3)o2)c1
inactive: growth inhibition [1] -10.3% | growth inhibition [2] -11.9% | viability increase [3] -0.97% | viability [4] 93.9% | viability [5] 93.8% | inhibition [6] 2.13% | RAM network inhibition [7] 4%

COC(=O)c1ccc(NC(=O)CSc2nnc(COc3ccc4c(c3)CCCC4)o2)cc1
inactive: growth inhibition [1] -2.11% | growth inhibition [2] -2.11% | viability increase [3] -3.92% | viability [4] 97.8% | viability [5] 96.7% | inhibition [6] 3.43% | RAM network inhibition [7] 4.19%

O=C(CSc1ccccn1)c1ccc(F)cc1
inactive: growth inhibition [1] 10.7% | growth inhibition [2] 17.6% | viability increase [3] -0.02% | viability [4] 100% | viability [5] 102% | inhibition [6] 2.88% | RAM network inhibition [7] 1.72%

CCn1ncc(C2=NOC(C(=O)Nc3c(C)n(C)n(-c4ccccc4)c3=O)C2)c1C (configuration not stated)
inactive: growth inhibition [1] -7.05% | growth inhibition [2] 5.18% | viability increase [3] 0.26% | viability [4] 96.1% | viability [5] 95.8% | inhibition [6] 0.855% | RAM network inhibition [7] 2.78%

CCOC(=O)Cn1c(=O)oc2cc(S(=O)(=O)Nc3cc(Cl)ccc3OC)ccc21
inactive: growth inhibition [1] -2.69% | growth inhibition [2] -4.88% | viability increase [3] -2.35% | viability [4] 91.9% | viability [5] 89% | inhibition [6] 0.525% | RAM network inhibition [7] 4.96%

Cc1cc(-n2c(SCCC#N)nnc2-c2cccnc2)ccc1Cl
inactive: growth inhibition [1] -12.4% | growth inhibition [2] -22.3% | viability increase [3] -2.79% | viability [4] 98.7% | viability [5] 94.5% | inhibition [6] 3.32% | RAM network inhibition [7] 5.99%

COC(=O)CSC1=C(C#N)C(c2ccccc2F)CC(=O)N1 (configuration not stated)
inactive: growth inhibition [1] -9.32% | growth inhibition [2] -6.92% | viability increase [3] -2.29% | viability [4] 92.6% | viability [5] 94.1% | inhibition [6] 1.32% | RAM network inhibition [7] 0.84%

CCOc1ccccc1N1C(=O)CC(N(O)c2ccccc2)C1=O (configuration not stated)
inactive: growth inhibition [1] -13.4% | growth inhibition [2] -4.14% | viability increase [3] -5.35% | viability [4] 106% | viability [5] 96.3% | inhibition [6] 0.17% | RAM network inhibition [7] 12.8%

CCn1c(CNC(=O)COC)nc2ccccc21
inactive: growth inhibition [1] -5.41% | growth inhibition [2] 0.165% | viability increase [3] 0.97% | viability [4] 105% | viability [5] 97.2% | inhibition [6] 0.7% | RAM network inhibition [7] 5.67%

COc1ccc(N2CCN(C(=O)c3ccc(CNc4c(N5CCOCC5)c(=O)c4=O)cc3)CC2)cc1
inactive: growth inhibition [1] 5.2% | growth inhibition [2] 8.53% | viability increase [3] -3.13% | viability [4] 96.2% | viability [5] 98.5% | inhibition [6] -0.255% | RAM network inhibition [7] -1.5%

CCOc1ccc(OCC)c(Nc2cc(C)nc3ncnn23)c1
inactive: growth inhibition [1] -1.1% | growth inhibition [2] 7.09% | viability increase [3] -3.71% | viability [4] 90% | viability [5] 87.7% | inhibition [6] 0.1% | RAM network inhibition [7] -0.06%

COCC(=O)Nc1ccc(C(N)=O)cc1
inactive: growth inhibition [1] -13.6% | growth inhibition [2] -6.43% | viability increase [3] -0.44% | viability [4] 96.5% | viability [5] 95.3% | inhibition [6] 1.91% | RAM network inhibition [7] 7.41%

CCN(CC)CCCNC(=O)Cn1ncc2c(=O)oc3ccc(C)cc3c21
inactive: growth inhibition [1] -23.9% | growth inhibition [2] -25.6% | viability increase [3] -1.87% | viability [4] 101% | viability [5] 92.3% | inhibition [6] 2.04% | RAM network inhibition [7] 5.92%

CCOc1ccc(C2c3c(oc4ccccc4c3=O)C(=O)N2c2ccc(C)cn2)cc1OC (configuration not stated)
inactive: growth inhibition [1] -7.41% | growth inhibition [2] 2.13% | viability increase [3] -4.09% | viability [4] 81.4% | viability [5] 83.7% | inhibition [6] 1.88% | RAM network inhibition [7] 4.03%

Cc1ccc2oc(=O)c3cc(C(=O)NCCN4CCN(C)CC4)sc3c2c1
inactive: growth inhibition [1] -0.32% | growth inhibition [2] -8.46% | viability increase [3] -1.81% | viability [4] 85.5% | viability [5] 83.5% | inhibition [6] 0.16% | RAM network inhibition [7] 0.45%
